This passage reports MIC, Activity and Selectivity index results from ChEMBL document CHEMBL1148530, “Discovery of new antitubercular oxazolyl thiosemicarbazones” (J Med Chem, 2006).

Values after ≈ are worked out from the molar mass of the structure shown. Active and inactive are the calls of the source. No cut-off for these calls is given here.

For assay [1], the system named is Mycobacterium tuberculosis. The experiment in a line: Antimycobacterial activity against multidrug resistant Mycobacterium tuberculosis. It counts as functional. The essentials:
(§1)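 MIC determined by agar dilution, following the NCCLS-recommended approach, in duplicate. Strains were M. tuberculosis H37Rv and a multidrug-resistant M. tuberculosis. Concentrations were tested up to 25 µg/mL.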

The test system of assay [2] is Mycobacterium tuberculosis. The experiment in a line: Antimycobacterial activity against multidrug resistant Mycobacterium tuberculosis at 25 ug/ml. It counts as functional, organism-based. The essentials:
as §1

In another assay the test system is Vero. Description: Selectivity index, IC50 for Vero cell line/ MIC for multidrug resistant Mycobacterium tuberculosis. It counts as functional. The essentials:
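Vero cells were exposed to compound at 62.5 µg/mL for 72 h. Viability was read by MTT conversion to formazan. Selectivity index is the Vero IC50 divided by the agar-dilution MIC against the listed strain.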

Usually MIC stands for the lowest concentration found to suppress growth. Low readings indicate a more susceptible organism, high ones a less susceptible organism. In assay [1], `S=C(N/N=C(\c1ccccc1)c1ccc(Br)cc1)Nc1ncc(C2CCC2)o1` yielded a minimal inhibitory concentration (MIC) of 0.05 µg/mL (≈ 0.11 µM).
For the molecule `CN(C)c1ccc(/C=N/N=C(\S)Nc2ncc(C3CCC3)o2)cc1`, the minimal inhibitory concentration (MIC) in assay [1] came to 3.12 µg/mL (≈ 9.08 µM).
On the same count and under the same terms, as for `C/C(=N\N=C(/S)Nc1ncc(C2CCC2)o1)c1ccccc1`, the figure is 3.12 µg/mL (≈ 9.92 µM); as for `S=C(NN=C(Cc1ccccc1)Cc1ccccc1)Nc1ncc(C2CCC2)o1`, 6.25 µg/mL (≈ 15.4 µM).
On the same count and under the same terms, as for `NNC(=O)c1ccncc1` [ISONIAZID], the figure is 1.56 µg/mL (≈ 11.4 µM); as for `CO[C@H]1/C=C/O[C@@]2(C)Oc3c(C)c(O)c4c(O)c(c(/C=N/N5CCN(C)CC5)c(O)c4c3C2=O)NC(=O)/C(C)=C\C=C\[C@H](C)[C@H](O)[C@@H](C)[C@@H](O)[C@@H](C)[C@H](OC(C)=O)[C@@H]1C` [RIFAMPIN], 3.12 µg/mL (≈ 3.79 µM).
The same measure, in the same setting: as for `O=[N+]([O-])c1ccc(/C=N/N=C(\S)Nc2ncc(C3CCC3)o2)cc1`, the figure is 0.39 µg/mL (≈ 1.13 µM); as for `COc1c(N2CCNC(C)C2)c(F)cc2c(=O)c(C(=O)O)cn(C3CC3)c12` (stereo unspecified) [GATIFLOXACIN], 6.25 µg/mL (≈ 16.6 µM).
For `N/N=C(\S)Nc1ncc(C2CCC2)o1`, the result in assay [2] was inactive.
In assay [1], `C/C(=N\N=C(/S)Nc1ncc(C2CCC2)o1)c1ccccc1O` came in with an MIC of 3.12 µg/mL (≈ 9.44 µM).
Same read-out and setting: as for `S=C(N/N=C/c1ccc(Cl)cc1)Nc1ncc(C2CCC2)o1`, the figure is 1.56 µg/mL (≈ 4.66 µM).
In assay [1], `Oc1[nH]c2ccccc2c1/N=N/C(S)=N/c1ncc(C2CCC2)o1` returned an MIC of 25 µg/mL (≈ 73.2 µM).
In turn, `COc1ccc(/C=N/N=C(\S)Nc2ncc(C3CCC3)o2)cc1` came in with a minimum inhibitory concentration (MIC) in assay [1] of 6.25 µg/mL (≈ 18.9 µM).
The same measure, in the same setting: as for `C/C(=N\N=C(/S)Nc1ncc(C2CCC2)o1)c1ccc(O)cc1`, the figure is 3.12 µg/mL (≈ 9.44 µM); as for `Cc1ccc(/C=N/N=C(\S)Nc2ncc(C3CCC3)o2)cc1`, 3.12 µg/mL (≈ 9.92 µM); as for `CC[C@@H](CO)NCCN[C@@H](CC)CO` [ETHAMBUTOL], 25 µg/mL (≈ 122 µM).
Still for that read-out and setting: then `O=[N+]([O-])c1ccccc1/C=N/N=C(\S)Nc1ncc(C2CCC2)o1`, with 0.78 µg/mL (≈ 2.26 µM).
Same read-out and setting: then `C/C(=N\N=C(/S)Nc1ncc(C2CCC2)o1)c1ccc([N+](=O)[O-])cc1`, with 0.2 µg/mL (≈ 0.556 µM).
Molecule `Oc1ccccc1/C=N/N=C(\S)Nc1ncc(C2CCC2)o1` returned an MIC in assay [1] of 6.25 µg/mL (≈ 19.8 µM).
With `S=C(NN=C(c1ccccc1)c1ccccc1)Nc1ncc(C2CCC2)o1`, the MIC in assay [1] was 0.1 µg/mL (≈ 0.266 µM). In addition, the Selectivity index in the assay on Vero is given as more than 1250.
`COc1cc(/C=N/N=C(\S)Nc2ncc(C3CCC3)o2)ccc1O`: 12.5 µg/mL (≈ 36.1 µM) was the least that counted as inhibitory in assay [1] (MIC).
Still for that read-out and setting: then `Oc1[nH]c2ccc(F)cc2c1/N=N/C(S)=N/c1ncc(C2CCC2)o1`, with 12.5 µg/mL (≈ 34.8 µM); and `C/C(=N\N=C(/S)Nc1ncc(C2CCC2)o1)c1ccc(C)cc1`, with 0.78 µg/mL (≈ 2.37 µM).
The same measure, in the same setting: then `O=[N+]([O-])c1cccc(/C=N/N=C(\S)Nc2ncc(C3CCC3)o2)c1`, with 0.78 µg/mL (≈ 2.26 µM).
The same measure, in the same setting: then `C/C(=N\N=C(/S)Nc1ncc(C2CCC2)o1)c1ccc(N)cc1`, with 0.78 µg/mL (≈ 2.37 µM).
